Screening data: PubChem BioAssay, Sanford-Burnham Center for Chemical Genomics
Scp-1 inhibitor: Scp-1 (human) phosphatase inhibition. 0.88% of 340,000 active. Q9GZU7. Recombinant Scp1, phosphopeptide, malachite green phosphate absorbance. inhibition, % at 20 µM;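 active means inhibition above about 50% at 20 µM, limit read from the data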;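 further: plate controls were DMSO wells with enzyme for no effect and wells lacking enzyme for full effect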
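Test system: SCP-1 phosphatase catalytic domain, residues 76-261; measured by: colorimetric phosphate reagent with accelerator and stabiliser, absorbance at 630 nm; timing: enzyme reaction 45 min at room temperature, colour 5 min, stabilisation 30 min; also added: Phosphorylated 17-residue peptide substrate; compound dosing: one concentration, 20 µM, with 1.0% DMSO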
STEP inh: blocks human striatal-enriched tyrosine phosphatase | P54829 | recombinant STEP, OMFP fluorogenic substrate, fluorescence | inhibition, % at 20 µM | 0.25% of 360,000 active;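 active means inhibition at 20 µM, scaled per plate between control wells, above about 37%, limit read from the data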;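 further: 0% = DMSO with enzyme and substrate and 100% = substrate only without enzyme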
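System: STEP phosphatase, cell-free reaction; Buffer or medium: Bis-Tris pH 6.0 buffer with DTT, detergent; Incubation: 20 min at room temperature, dark; Measured by: fluorescence, 480/540 nm.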
Rpn11 inh: inhibitors of human proteasome Rpn11; O00487; human 26S proteasome, Ub4-pepOG fluorescence polarization; 20S core pre-blocked with epoxomicin; inhibition, % at 20 µM; 0.59% of 360,000 active; AID 588493;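 active means inhibition at 20 µM, scaled to each plate's controls, above about 33%, limit read from the data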
SUMO1-SIM PPI: SUMO1-SIM interaction modulation. P63165. inhibition, % at 20 µM. SUMO1 binding to a labelled peptide, TR-FRET, 1 h. 0.33% of 360,000 active; in the data active means inhibition above about 37%
DNMT1 inh: DNMT1 (human) enzyme inhibition; DNMT1 molecular beacon, Hinp1I cleavage, fluorescence; inhibition (reported as % activation of signal), % at 10 µM; 0.83% of 360,000 active; AID 588458; in the data active means inhibition above about 50%
LMPTP inh: blocks human LMPTP phosphatase | recombinant LMPTP-A, OMFP fluorogenic substrate, fluorescence intensity | inhibition, % at 20 µM | 0.22% of 360,000 active | P24666;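 active means compounds that cut the enzyme signal by at least half of the control window in the single-dose screen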;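 further: plate controls were DMSO wells with enzyme plus substrate for no effect and substrate without enzyme for full effect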
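Test system: LMPTP-A phosphatase enzyme. Amount: LMPTP-A at 0.625 nM final in the reaction. Reagent: OMFP substrate, 400 µM final. Times: 50 min at room temperature. Signal: endpoint fluorescence intensity from OMFP dephosphorylation. Read-out basis: % inhibition. Benchmarks: no-enzyme and uninhibited controls.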
Scp-1 conf: confirmation of human Scp-1 phosphatase inhibitors; shares compounds with Scp-1 inhibitor; 61% of 2,500 active; recombinant SCP-1 catalytic domain, phosphate release, malachite green absorbance; inhibition, % at 20 µM;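 further: plate controls were DMSO with enzyme for no effect and buffer wells lacking enzyme for full effect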
MG interference: interferes with malachite green readout, flagging false Scp-1 hits; shares compounds with Scp-1 inhibitor; Colorimetric interference counterscreen, malachite green absorbance 630 nm; apparent inhibition (interference), % at 20 µM; 2,500 tested, under 10 active; AID 540313;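 further: compounds added after enzyme reaction finished so only phosphate colour detection is probed; plate controls were DMSO wells with completed Scp-1 reaction for no effect and substrate wells lacking enzyme for full effect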
Scp1 DSF: binds human Scp-1, shifting its melting temperature. shares compounds with Scp-1 inhibitor. Recombinant SCP1, Sypro Orange thermal shift Tm. thermal shift relative to vanadate control, % at 40 µM. 25% of 1,500 active;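 active means substances whose mean melting-temperature shift, as a percentage of the reference inhibitor's shift, reaches about 5.3%, limit read from the data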;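 further: 0% = Tm of DMSO wells and 100% = Tm with sodium orthovanadate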
* marks the source's active call; other numbers are inactive results. Shown are actives, neighbours in structure and some others; about 2.3% of the full set was active somewhere.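 How the source made its calls, unless noted: active means inhibition of at least 30% at 20 µM; inactive means the rest.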

For CC(=O)Oc1ccccc1/C=C/c1ccc2ccccc2[n+]1C the results were Scp-1 inhibitor 17, STEP inh -3, Rpn11 inh 9, SUMO1-SIM PPI -29, DNMT1 inh 1 and LMPTP inh -1.
For COc1ccc(CNC(=O)C2CC(=O)N(C3CCCC3)C2)cc1 (stereo unspecified) the results were Scp-1 inhibitor -7, STEP inh 0, Rpn11 inh 1, SUMO1-SIM PPI 1, DNMT1 inh 0 and LMPTP inh 0.
Screening O=C(CCCCCn1c(=O)[nH]c2ccsc2c1=O)NCc1ccc2c(c1)OCO2 returned Scp-1 inhibitor -6, STEP inh -1, Rpn11 inh -8, SUMO1-SIM PPI 2, DNMT1 inh 1 and LMPTP inh 3.
For O=C1CC(C(=O)N2CCN(c3ccccn3)CC2)CN1Cc1ccccc1Cl (stereo unspecified) the results were Scp-1 inhibitor -4, STEP inh 2, Rpn11 inh -7, SUMO1-SIM PPI 7, DNMT1 inh 2 and LMPTP inh 0.
CCOC(=O)c1ccc(N2CCOCC2)c(NS(=O)(=O)c2ccc(F)cc2)c1 was read as Scp-1 inhibitor -5, STEP inh -1, Rpn11 inh -16, SUMO1-SIM PPI 2, DNMT1 inh 1 and LMPTP inh 1.
For O=C(Oc1ccc(/C=N/NC(=O)c2ccccc2O)cc1)c1ccccc1 the results were Scp-1 inhibitor 82*, STEP inh -1, Rpn11 inh 0, SUMO1-SIM PPI 0, DNMT1 inh -6, LMPTP inh 3, Scp-1 conf 70*, MG interference -5 and Scp1 DSF -8.
`Oc1c(Br)cc(/C=N/n2c(-c3ccccc3)n[nH]c2=S)c(O)c1Br` gave Scp-1 inhibitor 79*, STEP inh 2, Rpn11 inh 20, SUMO1-SIM PPI 15, DNMT1 inh 8, LMPTP inh 1, Scp-1 conf 88*, MG interference -5 and Scp1 DSF 4.
COc1ccc(Nc2nc(-c3ccc(OC)cc3)c(CCC(=O)O)s2)cc1 was read as Scp-1 inhibitor 4, STEP inh -1, Rpn11 inh -2, SUMO1-SIM PPI -1, DNMT1 inh -2 and LMPTP inh 1.
CC1=CC(C)(C)N(C(=O)C(C)N2C(=O)c3ccccc3C2=O)c2ccc(C)cc21 (stereo unspecified) was read as Scp-1 inhibitor -3, STEP inh -6, Rpn11 inh 2, SUMO1-SIM PPI -2, DNMT1 inh -2 and LMPTP inh 0.
Screening O=[N+]([O-])c1ccc(COc2ccc(CNc3ccccc3)cc2)cc1 returned Scp-1 inhibitor 0, STEP inh 4, Rpn11 inh -29, SUMO1-SIM PPI -1, DNMT1 inh 0 and LMPTP inh 1.
CCN(CC)CCOc1ccc(Br)cc1 was read as Scp-1 inhibitor 2, STEP inh 3, Rpn11 inh 3, SUMO1-SIM PPI -4, DNMT1 inh 14 and LMPTP inh -1.
Screening O=C(O)c1cccc(Nc2nc3ccccc3nc2NS(=O)(=O)c2ccc(F)cc2)c1 returned Scp-1 inhibitor 1, STEP inh 1, Rpn11 inh 1, SUMO1-SIM PPI 8, DNMT1 inh 0 and LMPTP inh -2.
`Cc1cccc(-c2cc3c(N=O)c4ccccc4c-3n[nH]2)c1` gave Scp-1 inhibitor 3, STEP inh 1, Rpn11 inh 2, SUMO1-SIM PPI 0, DNMT1 inh 8 and LMPTP inh 1.
For O=C(CN1C(=O)S/C(=C/c2cccn2-c2ccc(O)cc2)C1=O)N1CCCC1 the results were Scp-1 inhibitor -1, STEP inh 1, Rpn11 inh -1, SUMO1-SIM PPI -15, DNMT1 inh -3 and LMPTP inh 0.
`C/C(Cn1nc([N+](=O)[O-])cc1C)=N\NC(=O)c1ccc(C(C)(C)C)cc1` gave Scp-1 inhibitor 81*, STEP inh 10, Rpn11 inh -4, SUMO1-SIM PPI -8, DNMT1 inh -4, LMPTP inh -2, Scp-1 conf -21 and MG interference -19.
`COc1ccc(C(=O)N/C(=C\c2cn(S(=O)(=O)N(C)C)c3ccccc23)C(=O)N2CCCC2)cc1` gave STEP inh 0, Rpn11 inh 6, SUMO1-SIM PPI -2, DNMT1 inh 1 and LMPTP inh 0.
`Cc1ccc(C(=O)Oc2cccc(NC(=O)c3ccco3)c2)cc1S(=O)(=O)N1CCC(C)CC1` gave Scp-1 inhibitor 54*, STEP inh 0, Rpn11 inh 2, SUMO1-SIM PPI 0, DNMT1 inh -6, LMPTP inh 3, Scp-1 conf -10 and MG interference -14.
For O=C(N/N=C/c1ccc(Cl)cc1)c1cc2c(s1)-c1ccccc1CC2 the results were Scp-1 inhibitor 101*, STEP inh -3, Rpn11 inh -7, SUMO1-SIM PPI 3, DNMT1 inh 33, LMPTP inh 24, Scp-1 conf 64*, MG interference -15 and Scp1 DSF -18.
Screening Cc1ccc(C)c(NC(=O)CSc2sc3c(O)cc(=O)[nH]c3c2C#N)c1 returned Scp-1 inhibitor 60*, STEP inh 6, Rpn11 inh 23, SUMO1-SIM PPI 9, DNMT1 inh 15, LMPTP inh 8, Scp-1 conf 67*, MG interference 1 and Scp1 DSF 11*.
O=C(Nc1ccc2oc(-c3cccnc3)nc2c1)c1ccc2c(c1)OCCO2 was read as Scp-1 inhibitor 52*, STEP inh 38, SUMO1-SIM PPI 11, DNMT1 inh 39, LMPTP inh 54*, Scp-1 conf 45*, MG interference -5 and Scp1 DSF -4.
O=C(O)c1ccc(CSc2n[nH]c(-c3ccco3)n2)cc1 was read as Scp-1 inhibitor 52*, STEP inh 13, Rpn11 inh 0, SUMO1-SIM PPI 23, DNMT1 inh 9, LMPTP inh -1, Scp-1 conf 32*, MG interference -15 and Scp1 DSF -2.
`O=C(Cc1nnc(NC(=O)c2ccccc2)s1)N/N=C/c1ccc(O)cc1` gave Scp-1 inhibitor 62*, STEP inh 26, Rpn11 inh 4, SUMO1-SIM PPI -13, DNMT1 inh -8, LMPTP inh 9, Scp-1 conf 49*, MG interference -8 and Scp1 DSF 5.
